In ChEMBL document CHEMBL3044622, “Effectiveness and mode of action of phosphonate inhibitors of plant glutamine synthetase” (Pest Manag Sci, 2010):

Assays:
[1] = target: T1, Glutamine synthetase, chloroplastic (Zea mays) (UniProt P25462); experiment: Inhibition of Zea mays cv. Jeff (maize) leaf glutamine synthetase using L-glutamate as substrate assessed as inorganic phosphate production at 1 mM after 20 min by malachite green assay relative to control
T1 sequence (whole entry): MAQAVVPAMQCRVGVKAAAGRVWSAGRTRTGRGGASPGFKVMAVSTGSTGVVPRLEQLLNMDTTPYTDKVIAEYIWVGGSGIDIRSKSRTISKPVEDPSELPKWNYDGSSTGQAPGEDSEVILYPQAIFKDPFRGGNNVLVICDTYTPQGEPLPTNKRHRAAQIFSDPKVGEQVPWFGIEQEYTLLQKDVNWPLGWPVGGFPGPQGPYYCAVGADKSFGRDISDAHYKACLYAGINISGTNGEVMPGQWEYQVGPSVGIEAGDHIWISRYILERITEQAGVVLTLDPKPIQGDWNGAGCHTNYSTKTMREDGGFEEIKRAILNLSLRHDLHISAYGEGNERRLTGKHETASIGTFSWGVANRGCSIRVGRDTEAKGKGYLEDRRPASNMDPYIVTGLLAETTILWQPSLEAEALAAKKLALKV

[2] = target: T2, Glutamine synthetase, chloroplastic (Zea mays, UniProt P25462); experiment: Inhibition of Zea mays cv. Jeff (maize) leaf glutamine synthetase using L-glutamate as substrate assessed as inorganic phosphate production after 20 min by malachite green assay relative to control
T2 sequence (P25462 whole entry): T1 sequence (whole entry)
In short: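 GS purified from three-leaf-stage maize seedling leaves by ammonium sulfate, DEAE-Sephacel, Reactive Blue flow-through and Mono-Q steps. Inhibitor adjusted to pH 7.4 with KOH, 0.001–5 mM; IC50 by probit method.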

[3] = target: T2, Glutamine synthetase, chloroplastic; experiment: Non-competitive inhibition of Zea mays cv. Jeff( maize) leaf glutamine synthetase using L-glutamate as substrate Lineweaver-Burk plot analysis
[4] = target: T2, Glutamine synthetase, chloroplastic; experiment: Un-competitive inhibition of Zea mays cv. Jeff (maize) leaf glutamine synthetase using ATP as substrate Lineweaver-Burk plot analysis
In short: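 With purified maize leaf GS in the biosynthetic assay (Pi by malachite green, 35 °C), ATP was varied at seven levels from 0.2 to 1 mM with L-glutamate fixed at 50 mM. Four inhibitor levels, 0.5- to 3-fold the I50, each at least in triplicate. Lineweaver–Burk plots were used, and Ki came from Dixon replots. Values are means ± SEM.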

| SMILES | inhibition [1] [%] | IC50 [2] [µM] | Ki [3] [µM] | Ki [4] [µM] |
| --- | --- | --- | --- | --- |
| NC(c1cccc(F)c1)P(=O)(O)O (centres undefined) | 7.9 | – | – | – |
| O=P(O)(O)C(O)c1ccc(Cl)c(Cl)c1 (centres undefined) | 14.6 | – | – | – |
| NC(c1cccc(Cl)c1Cl)P(=O)(O)O (centres undefined) [AMINO(2,3-DICHLOROPHENYL)METHYLPHOSPHONIC ACID] | 47.7 | 1050 | – | – |
| NC(c1ccccc1Br)P(=O)(O)O (centres undefined) [AMINO(2-BROMOPHENYL)METHYLPHOSPHONIC ACID] | 42.5 | 4100 | – | – |
| O=P(O)(O)C(Nc1c(Cl)cccc1Cl)P(=O)(O)O [2,6-DICHLOROPHENYLAMINOMETHYLENEBISPHOSPHONIC ACID] | 81.1 | 15 | – | – |
| O=P(O)(O)C(O)c1cccc(Cl)c1Cl (centres undefined) [(2,3-DICHLOROPHENYL)(HYDROXY)METHYLPHOSPHONIC ACID] | 47.2 | 1160 | – | – |
| O=P(O)(O)C(Nc1ccc(Cl)cc1)P(=O)(O)O [(4-CHLOROPHENYLAMINO)METHYLENEDIPHOSPHONIC ACID] | 79.1 | 21 | – | – |
| NC(c1cccc(Cl)c1)P(=O)(O)O (centres undefined) | 8.1 | – | – | – |
| NC(c1ccccc1F)P(=O)(O)O (centres undefined) [AMINO(2-FLUOROPHENYL)METHYLPHOSPHONIC ACID] | 26.7 | 10100 | – | – |
| Cc1cc(C)cc(NC(P(=O)(O)O)P(=O)(O)O)c1 [3,5-DIMETHYLPHENYLAMINOMETHYLENEBISPHOSPHONIC ACID] | 67.5 | 56 | 53 | 55 |
| O=P(O)(O)C(O)c1ccc(Cl)cc1Cl (centres undefined) [(2,4-DICHLOROPHENYL)(HYDROXY)METHYLPHOSPHONIC ACID] | 31.9 | 4830 | – | – |
| NC(c1ccccc1Cl)P(=O)(O)O (centres undefined) [AMINO(2-CHLOROPHENYL)METHYLPHOSPHONIC ACID] | 36.3 | 5810 | – | – |
| O=P(O)(O)C(Nc1cc(Cl)ccc1Cl)P(=O)(O)O [2,5-DICHLOROPHENYLAMINOMETHYLENEBISPHOSPHONIC ACID] | 79.1 | 39.2 | – | – |
| COc1cccc(C(N)P(=O)(O)O)c1OC (centres undefined) | -1.2 | – | – | – |
| O=P(O)(O)C(Nc1cccc(Cl)c1Cl)P(=O)(O)O [2,3-DICHLOROPHENYLAMINOMETHYLENEBISPHOSPHONIC ACID] | 84.9 | 12.8 | – | – |
| O=P(O)(O)C(Nc1ccc(Cl)c(Cl)c1)P(=O)(O)O [3,4-DICHLOROPHENYLAMINOMETHYLENEBISPHOSPHONIC ACID] | 73.8 | 31.9 | – | – |
| O=P(O)(O)C(Nc1cc(Cl)cc(Cl)c1)P(=O)(O)O [(3,5-DICHLOROPHENYLAMINO)METHYLENEDIPHOSPHONIC ACID] | 86.3 | 7.6 | 7.2 | 6.4 |
| O=P(O)(O)C(Nc1ccc(Cl)cc1Cl)P(=O)(O)O [2,4-DICHLOROPHENYLAMINOMETHYLENEBISPHOSPHONIC ACID] | 79.7 | 21.2 | – | – |
| O=P(O)(O)C(O)c1cccc(Cl)c1 (centres undefined) | 12.3 | – | – | – |
| O=P(O)(O)C(O)c1ccccc1Cl (centres undefined) [(2-CHLOROPHENYL)(HYDROXY)METHYLPHOSPHONIC ACID] | 27 | 6610 | – | – |
| O=P(O)(O)C(O)c1ccc(Cl)cc1 (centres undefined) | 8.3 | – | – | – |
| NC(c1ccc(Cl)cc1Cl)P(=O)(O)O (centres undefined) [AMINO(2,4-DICHLOROPHENYL)METHYLPHOSPHONIC ACID] | 40.7 | 2610 | – | – |
| O=P(O)(O)C(O)c1c(Cl)cccc1Cl (centres undefined) | 10.7 | – | – | – |
| NC(c1ccccc1)P(=O)(O)O (centres undefined) | 13.6 | – | – | – |
